Reference: ChEMBL document CHEMBL3044673, “Design, synthesis and insecticidal activity of novel phenylpyrazoles containing a 2,2,2-trichloro-1-alkoxyethyl moiety” (2010)

What was measured:
Type in all cases: functional
Plutella xylostella [1] = test: Insecticidal activity against Plutella xylostella (diamondback moth) grown on compound pre-treated fresh cabbage leaves assessed as insect mortality at 10 mg/kg measured 3 days post compound treatment by leaf-dip method; conditions: Plutella xylostella
Summary of the method: (§1)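 Leaf-dip stomach-toxicity assay on laboratory-reared diamondback moth. Test solutions came from a 200 mg L^-1 stock in dimethylformamide, diluted with water containing TW-20. Control leaves were treated with water and dimethylformamide. Tests were held at 25±1 °C, percentage mortality was scored 3 days after treatment, and each treatment was run three times.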

Plutella xylostella [2] = test: Insecticidal activity against Plutella xylostella (diamondback moth) grown on compound pre-treated fresh cabbage leaves assessed as insect mortality at 25 mg/kg measured 3 days post compound treatment by leaf-dip method; conditions: Plutella xylostella; summary of the method: as §1
Plutella xylostella [3] = test: Insecticidal activity against Plutella xylostella (diamondback moth) grown on compound pre-treated fresh cabbage leaves assessed as insect mortality at 50 mg/kg measured 3 days post compound treatment by leaf-dip method; summary of the method: as §1
Plutella xylostella [4] = test: Insecticidal activity against Plutella xylostella (diamondback moth) grown on compound pre-treated fresh cabbage leaves assessed as insect mortality at 100 mg/kg measured 3 days post compound treatment by leaf-dip method; summary of the method: as §1
Plutella xylostella [5] = test: Insecticidal activity against Plutella xylostella (diamondback moth) grown on compound pre-treated fresh cabbage leaves assessed as insect mortality at 200 mg/kg measured 3 days post compound treatment by leaf-dip method; summary of the method: as §1
Culex pipiens pallens [6] = test: Insecticidal activity against Culex pipiens pallens (mosquito) assessed as insect mortality at 2.5 ug/kg measured 1 day post compound treatment; conditions: 24 h
Summary of the method: (§2)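 Fourth-instar Culex pipiens pallens larvae, 20 per test, were laboratory-reared and placed in 100 mL of test solution made by adding 1 mL of compound dilution to 99 mL of water. Tests were held at 25±1 °C, percentage mortality was scored 1 day after treatment, and each test was run three times.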

Culex pipiens pallens [7] = test: Insecticidal activity against Culex pipiens pallens (mosquito) assessed as insect mortality at 5 ug/kg measured 1 day post compound treatment; conditions: 24 h; summary of the method: as §2
Culex pipiens pallens [8] = test: Insecticidal activity against Culex pipiens pallens (mosquito) assessed as insect mortality at 10 ug/kg measured 1 day post compound treatment; conditions: 24 h; summary of the method: as §2
Culex pipiens pallens [9] = test: Insecticidal activity against Culex pipiens pallens (mosquito) assessed as insect mortality at 25 ug/kg measured 1 day post compound treatment; conditions: 24 h; summary of the method: as §2
Culex pipiens pallens [10] = test: Insecticidal activity against Culex pipiens pallens (mosquito) assessed as insect mortality at 50 ug/kg measured 1 day post compound treatment; conditions: 24 h; summary of the method: as §2
Culex pipiens pallens [11] = test: Insecticidal activity against Culex pipiens pallens (mosquito) assessed as insect mortality at 100 ug/kg measured 1 day post compound treatment; conditions: Culex pipiens, 24 h; summary of the method: as §2
Aphis craccivora [12] = test: Insecticidal activity against Aphis craccivora (cowpea aphid) infested tender soybean shoots exposed to 10 mg/kg test compound solution assessed as insect mortality measured 24 hr post compound treatment; conditions: Aphis craccivora, 24 h
Summary of the method: (§3)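 Soybean tender shoots carrying 60 aphids were dipped in test solutions. Solutions were made from a 200 mg L^-1 stock in dimethylformamide, diluted with water containing TW-20. Insects were laboratory-reared, tests were held at 25±1 °C, and mortality was scored.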

Aphis craccivora [13] = test: Insecticidal activity against Aphis craccivora (cowpea aphid) infested tender soybean shoots exposed to 25 mg/kg test compound solution assessed as insect mortality measured 24 hr post compound treatment; summary of the method: as §3
Aphis craccivora [14] = test: Insecticidal activity against Aphis craccivora (cowpea aphid) infested tender soybean shoots exposed to 50 mg/kg test compound solution assessed as insect mortality measured 24 hr post compound treatment; summary of the method: as §3
Aphis craccivora [15] = test: Insecticidal activity against Aphis craccivora (cowpea aphid) infested tender soybean shoots exposed to 100 mg/kg test compound solution assessed as insect mortality measured 24 hr post compound treatment; summary of the method: as §3
Aphis craccivora [16] = test: Insecticidal activity against Aphis craccivora (cowpea aphid) infested tender soybean shoots exposed to 200 mg/kg test compound solution assessed as insect mortality measured 24 hr post compound treatment; summary of the method: as §3
Aphis craccivora [17] = test: Insecticidal activity against Aphis craccivora (cowpea aphid) infested tender soybean shoots exposed to 2.5 mg/kg test compound solution assessed as insect mortality measured 24 hr post compound treatment; conditions: Aphis craccivora, 24 h; summary of the method: as §3
Aphis craccivora [18] = test: Insecticidal activity against Aphis craccivora (cowpea aphid) infested tender soybean shoots exposed to 5 mg/kg test compound solution assessed as insect mortality measured 24 hr post compound treatment; conditions: Aphis craccivora, 24 h; summary of the method: as §3
Plutella xylostella [19] = test: Insecticidal activity against Plutella xylostella (diamondback moth) grown on compound pre-treated fresh cabbage leaves assessed as insect mortality at 2.5 mg/kg measured 3 days post compound treatment by leaf-dip method; summary of the method: as §1
Plutella xylostella [20] = test: Insecticidal activity against Plutella xylostella (diamondback moth) grown on compound pre-treated fresh cabbage leaves assessed as insect mortality at 5 mg/kg measured 3 days post compound treatment by leaf-dip method; conditions: Plutella xylostella; summary of the method: as §1
Mythimna separata = test: Insecticidal activity against Mythimna separata (Oriental armyworm) grown on compound pre-treated corn leaves assessed as insect mortality at 200 mg/kg measured 3 days post compound treatment by leaf-dip method
Aphis craccivora [21] = test: Insecticidal activity against Aphis craccivora (cowpea aphid) infested tender soybean shoots exposed to test compound solution assessed as insect mortality measured 24 hr post compound treatment; summary of the method: as §3

Row | Compound | mortality at 10 mg/kg (Plutella xylostella [1]) | mortality at 25 mg/kg (Plutella xylostella [2]) | mortality at 50 mg/kg (Plutella xylostella [3]) | mortality at 100 mg/kg (Plutella xylostella [4]) | mortality at 200 mg/kg (Plutella xylostella [5]) | mortality at 0.0025 mg/kg (Culex pipiens pallens [6]) | mortality at 0.005 mg/kg (Culex pipiens pallens [7]) | mortality at 0.01 mg/kg (Culex pipiens pallens [8]) | mortality at 0.025 mg/kg (Culex pipiens pallens [9]) | mortality at 0.05 mg/kg (Culex pipiens pallens [10]) | mortality at 0.1 mg/kg (Culex pipiens pallens [11]) | mortality at 10 mg/kg (Aphis craccivora [12]) | mortality at 25 mg/kg (Aphis craccivora [13]) | mortality at 50 mg/kg (Aphis craccivora [14]) | mortality at 100 mg/kg (Aphis craccivora [15]) | mortality at 200 mg/kg (Aphis craccivora [16]) | mortality at 2.5 mg/kg (Aphis craccivora [17]) | mortality at 5 mg/kg (Aphis craccivora [18]) | mortality at 2.5 mg/kg (Plutella xylostella [19]) | mortality at 5 mg/kg (Plutella xylostella [20]) | other results
1 | CCSc1c(C#N)nn(-c2c(Cl)cc(C(F)(F)F)cc2Cl)c1NC(OC)C(Cl)(Cl)Cl (stereo not given) | 0% | 34% | 94% | 100% | 100% | 30% | 100% | 100% | 100% | 100% | 100% | 0% | 62% | 80% | 90% | 93% | – | – | – | – | –
2 | CCCOC(Nc1c(SC)c(C#N)nn1-c1c(Cl)cc(C(F)(F)F)cc1Cl)C(Cl)(Cl)Cl (stereo not given) | 0% | 17% | 36% | 100% | 100% | 100% | 100% | 100% | 100% | 100% | 100% | 21% | 43% | 90% | 100% | 100% | 0% | 0% | – | – | –
3 | CCOC(Nc1c(SC)c(C#N)nn1-c1c(Cl)cc(C(F)(F)F)cc1Cl)C(Cl)(Cl)Cl (stereo not given) | 68% | 84% | 100% | 100% | 100% | 80% | 100% | 100% | 100% | 100% | 100% | 0% | 43% | 56% | 100% | 100% | – | 0% | 0% | 43% | –
4 | COC(Nc1c(SC)c(C#N)nn1-c1c(Cl)cc(C(F)(F)F)cc1Cl)C(Cl)(Cl)Cl (stereo not given) | 86% | 100% | 100% | 100% | 100% | 70% | 100% | 100% | 100% | 100% | 100% | 89% | 94% | 100% | 100% | 100% | 0% | 43% | 25% | 76% | –
5 | CC[S+]([O-])c1c(C#N)nn(-c2c(Cl)cc(C(F)(F)F)cc2Cl)c1N (stereo not given) [ETHIPROLE] | 23% | 69% | 100% | 100% | 100% | – | – | – | 50% | 100% | 100% | 31% | 100% | 100% | 100% | 100% | – | 0% | – | 0% | mortality at 200 mg/kg (Mythimna separata): 0%; LC50 (Aphis craccivora [21]): 11.7263 mg/kg
